Assay results taken from PubChem BioAssay.
This is one part of the list. Values without a mark were called inactive. Active and inactive are the calls of the source.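 How the source made its calls, unless noted: active means mean activation over triplicate wells above the hit cutoff derived from the earlier primary screen (cut at about 11% in these data); inactive means the rest.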

What was measured:
[1] = molecular target: Oxysterols receptor LXR-beta (Homo sapiens) (UniProt P55055); assay: nonspecific reporter activation via LXR – cell-based, luminescence, HEK293, H. contortus campaign, counter-screen for hcDAF-12 agonist project, confirmation (AID 743027;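 active means mean percent activation of the reporter above a cutoff set as the average over tested compounds plus their standard deviation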); settings: HEK293 Gal4-LXR tk-luc reporter, 24 h, at 6.8 µM, stronger effect = higher value, normalized: DMSO 0%, positive control 100%
Chain of Oxysterols receptor LXR-beta (Homo sapiens) (P55055 whole entry, looked up, the tested form may be a part): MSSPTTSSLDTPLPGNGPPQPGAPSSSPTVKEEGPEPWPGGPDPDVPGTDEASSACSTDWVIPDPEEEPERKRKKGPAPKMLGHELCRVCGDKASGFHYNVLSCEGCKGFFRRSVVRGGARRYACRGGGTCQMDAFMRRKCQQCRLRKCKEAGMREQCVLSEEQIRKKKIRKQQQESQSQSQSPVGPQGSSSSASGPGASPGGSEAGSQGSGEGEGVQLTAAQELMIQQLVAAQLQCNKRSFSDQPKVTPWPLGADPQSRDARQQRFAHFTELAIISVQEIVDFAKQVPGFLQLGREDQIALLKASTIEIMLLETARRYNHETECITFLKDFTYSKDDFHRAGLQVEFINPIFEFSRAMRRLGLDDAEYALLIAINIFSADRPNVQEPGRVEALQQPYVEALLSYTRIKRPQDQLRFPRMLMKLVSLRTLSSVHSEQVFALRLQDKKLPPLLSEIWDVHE
Procedure, shortened: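 Assay system: Gal4-LXR and tk-luc reporter transfected HEK293 cells; Compound: 6.8 µM single dose; Times: one-day compound treatment at 37 °C; Technique: One-Glo luciferase luminescence; Read-out basis: % activation relative to DMSO and positive-control wells; Benchmarks: DMSO low control, positive-control high control; Repeats: three replicates per compound.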

[2] = test system: Nuclear hormone receptor DAF-12 (Haemonchus contortus); assay: hcDAF-12 luciferase reporter activation, retest – cell-based, luminescence, HEK293, lit1-tk-luc, triplicate, confirmation (AID 743032;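 active means mean activation across triplicate tests above the threshold derived from the earlier primary screen, cut at about 5.5% in these data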;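 further: 0% = DMSO only wells and 100% = 3 µM Δ7-dafachronic acid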); settings: HEK293 hcDAF-12 lit1-tk-luc reporter, at 6.8 µM, stronger effect = higher value, % of Δ7-dafachronic acid response
[3] = test system: DAF-12 nuclear receptor (Heterodera glycines), GAL4-LBD fusion; assay: hgDAF-12 GAL4 fusion reporter activation, retest – cell-based, luminescence, HEK293, GAL4-LBD fusion, confirmation (AID 743050); settings: HEK293 GAL4-hgDAF12 luciferase reporter, agonist mode; at 6.8 µM; stronger effect = higher value; percent of butyrate response;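 further: 0% = DMSO low control and 100% = 2 mM sodium butyrate high control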
[4] = molecular target: Oxysterols receptor LXR-beta (Homo sapiens) (UniProt P55055); assay: nonspecific reporter activation via LXR – cell-based, luminescence, HEK293, H. glycines campaign, counter-screen for hgDAF-12 agonist project, confirmation (AID 743051;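 active means mean activation of the triplicate above a set limit carried over from the primary screen, none filed active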); settings: HEK293 Gal4-LXR luciferase reporter, 24 h; at 6.8 µM; stronger effect = higher value
Procedure, shortened: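 System: HEK293 cells with Gal4-LXR and tk-luc reporter. Compound dosing: single nominal test compound dose of 6.8 µM. Timing: 3 h cell plating, then 24 h compound exposure at 37 °C. Detection: One-Glo luminescence after 15 min. Read-out basis: percent activation relative to median DMSO and positive-control wells. Benchmarks: DMSO low control, 0.68% final.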

Structure (SMILES) | activation [1] | activation [2] | activation [3] | activation [4]
Brc1ccc2nc(N3CCCC3)sc2c1 | 0.77% | 5.13% | 12.5% (active) | 0.64%
Cc1ccnc(Nc2nc3ccccc3s2)n1 | 1.72% | 18.5% (active) | 15% (active) | 1.12%
Cc1cccc(N(CC(=O)Nc2ccc(-c3nc4ccc(C)cc4s3)cc2)S(C)(=O)=O)c1 | – | – | 19.8% (active) | 0.65%
Cc1cccc(NC(=O)c2ccc3ccccc3n2)n1 | 1.06% | 10.5% (active) | 17% (active) | 0.69%
Brc1ccc(-c2noc(-c3ccccc3)n2)o1 | 0.77% | 7.78% (active) | 18.7% (active) | 0.75%
Oc1cccc2ccc(/C=C/c3ccc(Br)s3)nc12 | 1.05% | 13.8% (active) | 15.8% (active) | 0.56%
Cc1ccnc(NC(=O)CCNS(=O)(=O)c2ccc(C)c(C)c2)c1 | 1.16% | 5.73% (active) | 17.9% (active) | 0.55%
Cc1ccc(NC(=O)c2sccc2C)cc1[N+](=O)[O-] | – | – | 11% (active) | 0.43%
c1ccc(Cc2c(-c3ccco3)nc3c4ccccc4ccn23)cc1 | 1.44% | 15.8% (active) | 16.6% (active) | 0.76%
Oc1ccccc1-c1cc(-c2ccc(Cl)cc2)n[nH]1 | 1.85% | 14.7% (active) | 29.5% (active) | 1.15%
Nc1ccc(C(=O)Nc2ccccc2N)cc1 | 1.14% | 9.52% (active) | 85.4% (active) | 0.48%
OC(c1ccccc1)c1nc(-c2cnc3ccccc3c2)cs1 (stereo not given) | 1.85% | 6.14% (active) | 26.4% (active) | 0.98%
Cc1ccc(-n2cc3ccc([N+](=O)[O-])cc3n2)cc1 | 2.14% | 6.7% (active) | 22.6% (active) | 0.97%
Cc1cc(OCc2cc(C(=O)NCc3cc(C(C)C)no3)no2)cc(C)c1Cl | 0.91% | 7.69% (active) | 20.9% (active) | 0.62%
CSc1ccc(/C=N/NC(=O)c2cccc(Cl)c2)cc1 | – | – | 14.8% (active) | 0.56%
CS(=O)(=O)N1CCc2nc(-c3ccccc3)sc2C1 | – | – | 10.3% | 0.56%
CNS(=O)(=O)c1ccc(NC(=O)Nc2ccc3c(c2)OCO3)cc1 | – | – | 13.2% (active) | 0.5%

Structure (SMILES) | activation [1] | activation [2] | activation [3] | activation [4]
CN(C)S(=O)(=O)c1ccc2oc(SCC(=O)Nc3ccccc3F)nc2c1 | – | – | 15.5% (active) | 0.66%
O=[N+]([O-])c1cc(S(=O)(=O)N2CCCC2)ccc1NN=C1CCCC1 | – | – | -0.65% | -0.04%
Cc1ccc(C(=O)Nc2ccc(C)c(S(=O)(=O)N(C)C)c2)s1 | – | – | 11.2% (active) | 0.45%
O=C(NC(=S)NC1CCCCC1)c1ccc(Cl)cc1 | – | – | 11.3% (active) | 0.45%
N/C(=N\OC(=O)CCC1CCCCC1)c1ccccn1 | – | – | 12.3% (active) | 0.49%
CC1C/C(=N/NC(=O)c2cccs2)CC(C)(C)C1 (stereo not given) | – | – | 4.24% | 0.21%
CCCNC(=O)c1c(Cl)cnn1-c1ccc(C)cc1 | – | – | 9.95% | 0.55%
COc1ccc(/C=C2/CCCc3ccccc3C2=O)cc1 | – | – | 18.7% (active) | 0.78%
COc1ccc(-c2cn3cccnc3n2)cc1 | – | – | 9.37% | 0.23%
Cc1ccc2nc(-c3ccc(SCC(=O)Nc4cc(C)on4)nc3)[nH]c2c1 | – | – | 15.6% (active) | 0.54%
O=C(CCSc1ccccc1)N1CCN(c2ccccc2F)CC1 | – | – | 14.2% (active) | 0.48%
O=C(NC1CCC1)c1ccc(C#CC2CC2)cn1 | – | – | 13.4% (active) | 0.57%
O=C(NCCc1ccc(F)cc1)c1ccc2nccnc2c1 | – | – | 17% (active) | 0.74%
O=C(Nc1cccc(O)c1)c1ccc(C(=O)c2ccccc2)o1 | – | – | 12.2% (active) | 0.51%
Cc1cc(O)c(NC(=O)c2ccc(C)c([N+](=O)[O-])c2)cc1C | – | – | 10% | 0.55%
CC1CCCN(c2ccc(C(=O)NCCc3ccccc3)cn2)C1 (stereo not given) | – | – | 14.6% (active) | 0.64%
